Each block holds one compound with its values, some of them ahead of it.
Legend:
[1] = system: Rattus norvegicus; assay: Oral dose which produces a 30 mmHg drop of systolic blood pressure (calculated on regression line); type: functional; details: Artery
In short: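 Groups of three male conscious spontaneously hypertensive rats; compound suspended in aqueous 0.5% methocel and given by gavage at 2 mL/kg. Systolic pressure measured by indirect tail-cuff before and 2 and 4 h after dosing, following 20 min warming at 37 °C. The dose giving a 30 mmHg fall was read from the regression line of maximum fall against log dose.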

[2] = Partition coefficient (logD7.4); details: octanol/water, pH 7.4
[3] = system: Canis familiaris; assay: Effect of compound (given intravenously) on heart rate in conscious renal hypertensive dogs at 12 h; type: functional, Canis lupus familiaris
In short: (§1)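 Groups of four conscious mongrel renal hypertensive dogs; compound dissolved in distilled water and given intravenously at 0.5 mL/kg (1 mg/kg or 0.3 mg/kg in the time-course table). Systolic pressure and heart rate measured indirectly at the tail with a sensor and pressure cuff, at 0, 4, 6, 8, 10, 12 and 20 h. Values are mean ± SE of four animals.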

[4] = system: Canis familiaris; assay: Effect of compound (given intravenously) on heart rate in conscious renal hypertensive dogs at 0 h; type: functional, Canis lupus familiaris; in short: as §1
[5] = system: Canis familiaris; assay: Effect of compound (given intravenously) on systolic blood pressure in conscious renal hypertensive dogs at 0 h; type: functional, Canis lupus familiaris, Artery; in short: as §1
[6] = system: Canis familiaris; assay: Effect of compound (given intravenously) on systolic blood pressure in conscious renal hypertensive dogs at 12 h; type: functional, Canis lupus familiaris, Artery; in short: as §1
[7] = system: Canis familiaris; assay: Effect of compound (given intravenously) on heart rate in conscious renal hypertensive dogs at 10 h; type: functional, Canis lupus familiaris; in short: as §1
[8] = system: Canis familiaris; assay: Effect of compound (given intravenously) on systolic blood pressure in conscious renal hypertensive dogs at 20 h; type: functional, Canis lupus familiaris, Artery; in short: as §1
[9] = system: Canis familiaris; assay: Effect of compound (given intravenously) on systolic blood pressure in conscious renal hypertensive dogs at 4 h; type: functional, Canis lupus familiaris, Artery; in short: as §1
[10] = system: Canis familiaris; assay: Effect of compound (given intravenously) on heart rate in conscious renal hypertensive dogs at 4 h; type: functional, Canis lupus familiaris; in short: as §1
[11] = system: Canis familiaris; assay: Effect of compound (given intravenously) on heart rate in conscious renal hypertensive dogs at 20 h; type: functional, Canis lupus familiaris; in short: as §1
[12] = system: Canis familiaris; assay: Effect of compound (given intravenously) on systolic blood pressure in conscious renal hypertensive dogs at 10 h; type: functional, Canis lupus familiaris, Artery; in short: as §1
[13] = system: Canis familiaris; assay: Effect of compound (given intravenously) on systolic blood pressure in conscious renal hypertensive dogs at 6 h; type: functional, Canis lupus familiaris, Artery; in short: as §1
[14] = system: Canis familiaris; assay: Effect of compound (given intravenously) on systolic blood pressure in conscious renal hypertensive dogs at 8 h; type: functional, Canis lupus familiaris, Artery; in short: as §1
[15] = system: Canis familiaris; assay: Effect of compound (given intravenously) on heart rate in conscious renal hypertensive dogs at 8 h; type: functional, Canis lupus familiaris; in short: as §1
[16] = system: Canis familiaris; assay: Effect of compound (given intravenously) on heart rate in conscious renal hypertensive dogs 6 h; type: functional, Canis lupus familiaris; in short: as §1

SMILES: Cc1ccc(C)n1Nc1ccc(N(CCO)CCO)nn1
ED30 [1]: > 100 mg/kg

SMILES: CCOCCN(CCOCC)c1ccc(Nn2c(C)ccc2C)nn1
ED30 [1]: 2 mg/kg

SMILES: Cc1ccc(C)n1Nc1ccc(N(CCO)CC(C)O)nn1 (stereo not drawn)
ED30 [1]: > 100 mg/kg

SMILES: Cc1ccc(C)n1Nc1nnc(N2CCOCC2)c2c1CCCC2
ED30 [1]: ~33 mg/kg

SMILES: Cc1ccc(C)n1Nc1ccc(N2CCC(O)CC2)nn1
ED30 [1]: 12.6 mg/kg

SMILES: Cc1ccc(C)n1Nc1ccc(N2CCCC2)nn1
ED30 [1]: > 100 mg/kg

SMILES: CN(c1ccc(N2CCOCC2)nn1)n1cccc1
ED30 [1]: 16.5 mg/kg

logD [2]: 2.71
SMILES: CCc1ccc(CC)n1Nc1ccc(N2CCOCC2)nn1
ED30 [1]: 15.4 mg/kg

SMILES: Cc1ccc(C)n1Nc1ccc(N2CCN(C)CC2)nn1
ED30 [1]: ~43 mg/kg

logD [2]: 2.16
SMILES: COCCN(C)c1ccc(Nn2c(C)ccc2C)nn1
ED30 [1]: 7 mg/kg

SMILES: CCN(CC)c1ccc(Nn2c(C)ccc2C)nn1
ED30 [1]: 3.9 mg/kg

SMILES: Cc1ccc(C)n1Nc1ccc(N(CC(C)O)CC(C)O)nn1 (stereo not drawn)
ED30 [1]: ~54 mg/kg

logD [2]: 1.64
SMILES: CC(=O)N(c1ccc(N2CCOCC2)nn1)n1c(C)ccc1C
ED30 [1]: 11.8 mg/kg

SMILES: Cc1ccc(C)n1Nc1ccc(N(C)C)nn1
ED30 [1]: ~22 mg/kg

SMILES: Cc1ccc(C)n1Nc1nnc(N2CCOCC2)c2ccccc12
ED30 [1]: ~91 mg/kg

SMILES: Cc1ccc(C)n1Nc1ccc(N2C(C)COCC2C)nn1 (stereo not drawn)
ED30 [1]: 18.5 mg/kg

SMILES: Cc1ccc(C)n1Nc1ccc(N2CCSCC2)nn1
ED30 [1]: ~25 mg/kg

SMILES: Cc1ccc(C)n1Nc1ccc(N2CCCCC2)nn1
ED30 [1]: 10 mg/kg

SMILES: Cc1ccc(C)n1Nc1ccc(N2CCNCC2)nn1
ED30 [1]: 30 mg/kg

SMILES: Cc1ccc(C)n1Nc1nnc(N2CCC(O)CC2)c2ccccc12
ED30 [1]: ~33 mg/kg

SMILES: COCCN(CCOC)c1ccc(Nn2c(C)ccc2C)nn1
ED30 [1]: 2.7 mg/kg

SMILES: Cc1cc(N2CCOCC2)nnc1Nn1c(C)ccc1C
ED30 [1]: ~26 mg/kg

SMILES: c1ccn(Nc2ccc(N3CCOCC3)nn2)c1
ED30 [1]: > 100 mg/kg

SMILES: C=CCN(CC=C)c1ccc(Nn2c(C)ccc2C)nn1
ED30 [1]: 11.4 mg/kg

logD [2]: 2.21
SMILES: Cc1ccc(C)n1N(C)c1ccc(N2CCOCC2)nn1
ED30 [1]: 15.8 mg/kg

SMILES: Cc1ccc(C)n1Nc1ccc(N(C)CC(C)O)nn1 (stereo not drawn)
ED30 [1]: 7.7 mg/kg

SMILES: Cc1c(Nn2c(C)ccc2C)nnc(N2CCOCC2)c1C
ED30 [1]: 35 mg/kg

SMILES: NNc1nncc2ccccc12 [HYDRALAZINE]
Heart rate [3]: 118 beats min-1
Heart rate [4]: 78 beats min-1
Pressure [5]: 188 mmHg
Pressure [6]: 190 mmHg
Heart rate [7]: 125 beats min-1
Pressure [8]: 188 mmHg
Pressure [9]: 135 mmHg
Heart rate [10]: 128 beats min-1
Heart rate [11]: 115 beats min-1
Pressure [12]: 188 mmHg
Pressure [13]: 138 mmHg
Pressure [14]: 148 mmHg

SMILES: Cc1ccc(C)n1Nc1ccc(N2CCOCC2)nn1.Cl [MOPIDRALAZINE HYDROCHLORIDE]
Heart rate [3]: 105 beats min-1
Heart rate [15]: 110 beats min-1
Heart rate [4]: 80 beats min-1
Pressure [5]: 190 mmHg
Pressure [6]: 165 mmHg
Heart rate [7]: 107 beats min-1
ED30 [1]: 3.9 mg/kg
Pressure [8]: 187 mmHg
Pressure [9]: 168 mmHg
Heart rate [10]: 92 beats min-1
Heart rate [11]: 105 beats min-1
Pressure [12]: 147 mmHg
Pressure [13]: 150 mmHg
Pressure [14]: 140 mmHg
Heart rate [16]: 100 beats min-1

— ChEMBL document CHEMBL1122703, “Antihypertensives. N-1H-Pyrrol-1-yl-3-pyridazinamines” (J Med Chem, 1984)
